SMILES strings stand for the structures.

The series is described as follows: Toxicity liver stage against HepG2, at 10uM. It counts as cell-based. Particulars: human, HepG2-A16-CD81EGFP cells; read-out: INHIBITION
Also noted: test concentration 10 uM, cell line HepG2-A16-CD81EGFP. The essentials: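 Uninfected HepG2-A16-CD81EGFP cells, 3 × 10^3 per well, 1536-well, plated on prespotted compound at 10 μM final, parasite-free screening media added to match infected plates; puromycin 10 μM positive, DMSO 0.5% negative; run in parallel with 48 h PbLuc assay at 37 °C, 5% CO2; viability by CellTiter-Glo luminescence, normalized to controls.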
With `CCC1(CC)C(=O)NC(=O)N/C1=N/c1cccc(OC)c1`, the cytotoxicity at 10 µM was -51.8%.

For the compound `CC(=O)Nc1nc(-c2ccccc2)c[nH]1`, the cytotoxicity at 10 µM was -1%. As for `CCCOc1ccc(CC2=NC(C)(CO)CO2)cc1` (stereo not drawn), the cytotoxicity at 10 µM was 24.8%. With `CC(C)CNC(=O)c1nc(COc2ccc3c(c2)OCO3)no1` the figure was 2.93%; with `CC(C)n1ccc2ccc(C(=O)NC3CN4CCC3CC4)cc21` (stereo not drawn), -57.4%. As to `CCOC(=O)c1cc2n(n1)CCCO2`, the cytotoxicity at 10 µM is 3.86%. With `Cc1noc(CNC(=O)CN(C)c2nc3c(C)ccc(C)c3s2)n1`, the cytotoxicity at 10 µM worked out at 55.7%. With `Cc1nsc(C(=O)NCCCc2ccccc2)n1` the figure was -0.449%; with `CCOc1cc(CNCCCn2ccnc2)cc(Cl)c1OCC`, 1.82%. In the case of `Cc1nc(C#N)c(N2CCC(c3nc(-c4ccccc4)no3)CC2)o1` it was -7.41%; in that of `Cc1c(CNS(=O)(=O)c2cccc(COC(C)C)c2)cnn1C`, 6.14%. With `CN(C)c1ccc(C(=O)N2CCC(c3cc4ncccc4[nH]3)CC2)cc1`, the cytotoxicity at 10 µM was -2.32%. With `CCN1CCCC1CNCc1cc2cc3c(cc2[nH]c1=O)OCCO3` (stereo not drawn) the figure was 5.07%. For `Cc1cc(N2CCC(c3n[nH]c4nccnc34)CC2)ncn1`, the cytotoxicity at 10 µM was -25.6%. In the case of `C[C@H](NC(=O)C1CCCC1)c1nc2cc(-c3ccc(F)cc3)ncn2n1` it was -10.9%; in that of `COCC(=O)N1CCC(C(=O)c2cc(C)cnc2N)CC1`, 0.353%. With `CCCn1ncc(CN2C[C@@H]3CCCN3C[C@H]2Cc2ccccc2)c1C` the figure was -16.3%. As for `Cc1ccc(C(=O)N2CCc3nc4c(C)csc4c(=O)n3CC2)cn1`, the cytotoxicity at 10 µM is -7.33%.

Turning to `COCc1cc(O)nc(C2CCCN(Cc3cccc(OC)c3)C2)n1` (stereo not drawn), the cytotoxicity at 10 µM is 4.97%. In the case of `CCOC(=O)CCN(Cc1cccnc1)C(=O)c1cc(Cl)c[nH]1` it was -1.24%; in that of `COCCN(Cc1ccccn1)C(=O)CC1OCCc2ccsc21` (stereo not drawn), -39%; in that of `CCN(CC)S(=O)(=O)CC(=O)N1CCc2ccc(C)cc21`, -5.77%.

As to `CC(=O)NCC1CCN(Cc2nc(C3CC3)no2)CC1`, the cytotoxicity at 10 µM was -4.12%. In the case of `COc1ccccc1OCCNS(=O)(=O)N1CCOCC1` it was 9.37%; in that of `Cc1nsc(N2CCN(Cc3cccc(F)c3)CC2)n1`, 2.74%. For `CN(Cc1ccccc1CNC(=O)C1CNC(=O)N1)C1CCCCC1` (stereo not drawn), the cytotoxicity at 10 µM turned out to be 5.09%.

On to `CNC(=O)c1ccc(CN(C)c2ccc(C(F)(F)F)cn2)cc1`, for which the cytotoxicity at 10 µM came out at 6.71%. In the case of `Cc1cccc(CSc2nnc(C)n2CC(N)=O)c1` it was -4.46%; in that of `CCCn1nc2c(cc1=O)CN(Cc1ccccn1)CC2`, 1.53%; in that of `Cc1cc(=O)n2ncnc2n1CC(O)c1ccc(F)cc1F` (stereo not drawn), -1.2%.

As to `CCCc1noc(CS(=O)(=O)CC(=O)NC(C)CCC)n1` (stereo not drawn), the cytotoxicity at 10 µM was 3.22%. With `Cc1noc(C)c1CC(=O)NCC(C(C)C)N1CCOCC1` (stereo not drawn) the figure was -42.7%. In the case of `OCc1cc2ccccc2nc1NCC1(O)CCC1` it was -46.9%. With `CC(C)C(=O)NCCNC(=O)C12CCC(=O)N1c1cc(Cl)ccc1S2` (stereo not drawn) the figure was 15.3%; with `COc1ccc(C)cc1CC(=O)NC(CC(=O)O)c1ccc(F)cc1` (stereo not drawn), 7.66%; with `CC(C)COC(C)C(=O)NCc1ccc(Cn2ccnc2)cc1` (stereo not drawn), -2.65%.

With `c1cnnc(N2CCCC(NCc3nc(C4CC4)no3)C2)c1` (stereo not drawn), the cytotoxicity at 10 µM was -14.6%. In the case of `COCCN(C)C(=O)Nc1ccc2c(ccn2CCOC)c1` it was -3.83%; in that of `Cc1ccc(N2CCc3ncnc(C4CC4)c3CC2)nn1`, -85%. In the case of `CCN(CC)C(=O)c1nc2c(s1)CCN(C(=O)Nc1ccccc1)CC2` it was 12%; in that of `CCN(CC)Cc1cc(=O)n2c(n1)CN(C(=O)c1ccc[nH]1)CCC2`, -112%; in that of `CC(=O)N1CCC2(CC1)c1ncc(-c3cccnc3)n1CCN2C`, -94%. With `CN(Cc1cncnc1)[C@H]1CN(C(=O)c2ccc[nH]2)[C@@H]2CCCO[C@@H]21` the figure was -107%; with `COC(=O)CCC(=O)N1CCC2(CN(Cc3cccc(Cl)c3)C2)C1`, -62.4%; with `O=C(Cc1ccc(F)cc1)N1CCn2c(Cn3cncn3)cnc2C1`, -67.3%. With `O=C(NC1CCC1)C1=NOC2(CCN(Cc3ccccc3)C2)C1` (stereo not drawn), the cytotoxicity at 10 µM is -97.6%. With `CN1CCC2(CC1)CN(C(=O)c1ccncc1)Cc1ccccc12` the figure was -86.3%; with `CCc1cnc(N)nc1NCCc1ccc(OC)cc1OC`, 3.29%; with `Cc1cc2n(n1)CCN(c1nc(N(C)C)nc3c1CCNC3)C2`, 0.94%. As for `Cc1cc(C(=O)N(C)Cc2ccccc2OCC(C)C)cc(=O)[nH]1`, the cytotoxicity at 10 µM is 8.45%. In the case of `O=C(Cc1c[nH]c(=O)[nH]c1=O)N1CCC2(CCC(=O)N(C3CC3)C2)CC1`, the cytotoxicity at 10 µM is -44.5%. With `O=S1(=O)C[C@@H]2[C@H](C1)N(Cc1cc(F)cc(Cl)c1)CCN2CCO` the figure was -4.71%. `Cc1ncsc1CCN(C)Cc1ccc(CO)o1`: the cytotoxicity at 10 µM was -15.3%.

`Cc1noc(CN(C)CC2CCCN(CCc3ccc(Cl)cc3)C2)n1` (stereo not drawn): the cytotoxicity at 10 µM came out at 3.76%. With `CN1CCCC(CNS(=O)(=O)N2CCc3ccccc3C2)C1` (stereo not drawn) the figure was -4.32%; with `CCn1ccnc1-c1nccn1-c1ccccc1CN1CCOCC1`, 14.1%; with `O=C(O)[C@@H]1CN(C2CCCC2)C[C@H]1C1CC1`, -147%. Take `CCc1cc(N(C)Cc2noc(CC(C)C)n2)ncn1`: the cytotoxicity at 10 µM came to 7.18%.

Take `Cc1cc(CN2CCCC(CNC(=O)Cn3cccn3)C2)oc1C` (stereo not drawn): the cytotoxicity at 10 µM amounted to 6.2%.

For `O[C@H]1[C@H](NCCc2cnccn2)c2ccccc2C12CCNCC2`, the cytotoxicity at 10 µM was -7.32%. In the case of `CC(O)Cc1cn(CC2CCN(C3CCSCC3)CC2)nn1` (stereo not drawn) it was 8.88%.

For the compound `CC(c1ccc(F)cc1)n1ccnc1-c1cc2n(n1)CCCNC2` (stereo not drawn), the cytotoxicity at 10 µM is 2.36%. In the case of `c1ccc2c(c1)CCN(c1nc(-c3ccncc3)nc3c1CCNC3)C2` it was 37.3%; in that of `Cc1cnc(NCc2csc(C(C)C)n2)nc1-c1cnn(C)c1`, 2.83%; in that of `COc1cccc(Cl)c1C(C(=O)O)N(C)Cc1c(C)n[nH]c1C` (stereo not drawn), -1.89%. In the case of `Cc1cc2nc(C(C)C)cc(N(C)CC3CCCN(CCO)C3)n2n1` (stereo not drawn) it was 7.52%; in that of `CCC(NC(=O)C1CCN(S(C)(=O)=O)CC1)c1ccc(C)c(C)c1` (stereo not drawn), -8.06%. With `Cc1c[nH]c(CN(C)C(C(=O)O)c2c(F)cccc2OC(C)C)n1` (stereo not drawn) the figure was -50.6%; with `COc1cc(CN2CCN(c3cccc(OC)c3)C(=O)C2)cc(OC)c1`, -11.7%; with `COc1ccc(OC)c(-c2nc(CN(C)Cc3nncn3C)c(C)o2)c1`, -9.57%.

With `O=C(O)CCc1cccc(C2CCCN2Cc2ccc(F)c(F)c2)n1` (stereo not drawn), the cytotoxicity at 10 µM is -5.25%. In the case of `CCc1nc(C)c(C(=O)NCCNC(=O)c2cccs2)s1` it was -1.45%. As to `O=C(CN1CCC(c2ccnn2CCO)CC1)NCc1ccco1`, the cytotoxicity at 10 µM was found to be 1.68%. In the case of `CN1CCOC(CNCc2coc(-c3cccc(F)c3)n2)C1` (stereo not drawn) it was -29.3%; in that of `Cc1c(C(=O)NCC2CCS(=O)(=O)C2)cnn1-c1ccccc1` (stereo not drawn), -10.2%. Turning to `CCn1cnnc1CNC(=O)NC(C)c1ccccn1` (stereo not drawn), the cytotoxicity at 10 µM was -17.6%.

Take `CNc1snc(C)c1C(=O)N1CCCC(n2cc(C)cn2)C1` (stereo not drawn): the cytotoxicity at 10 µM was -3.42%. With `COc1ncccc1NC(=O)N(Cc1ccc(C)o1)C1CC1` the figure was -1.83%; with `c1ncn(CC2CN(Cc3csc(C4CCCC4)n3)CCO2)n1` (stereo not drawn), -8.55%. With `Cc1ccc(Oc2ccc(NC(=O)NCC3CCOC3)cn2)cc1C` (stereo not drawn) the figure was -5.28%.

On to `COCCNC(=O)Nc1ccc(-n2cncn2)c(F)c1`, for which the cytotoxicity at 10 µM is -0.0868%. In the case of `CC(NC(=O)NCCCc1n[nH]c(N)c1C#N)c1cccs1` (stereo not drawn), the cytotoxicity at 10 µM was -6.8%. With `Cc1cnn(CC2CCCCN2Cc2nc(N)c3ccccc3n2)c1` (stereo not drawn) the figure was -7.21%; with `Cc1cnn(CC2CN(Cc3nc4ccccc4nc3C)CCO2)c1` (stereo not drawn), -4.02%. With `c1csc(-c2noc(C3CNC3)n2)c1` the figure was -5.39%; with `Cc1noc([C@@H]2C[C@H]3OCC[C@H]3N(Cc3cc(C)c(C)o3)C2)n1`, -72.2%; with `O=C1N(c2ccsc2)CCC12CCCN(CC1CC1)C2` (stereo not drawn), -79.4%. As to `CCC(C)S(=O)(=O)N1CCc2nc(C3CCNCC3)ncc2C1` (stereo not drawn), the cytotoxicity at 10 µM was -10.7%. `CCS(=O)(=O)N1Cc2[nH]nc(COCc3cccnc3)c2C1`: the cytotoxicity at 10 µM was determined as 11.9%. With `COCC1CC2(CCN(c3cc(OC)ncn3)CC2)CN1C(C)C` (stereo not drawn) the figure was -108%; with `CC(C)n1nc(CN2CCCC2)c2c1CN(CC1CC1)CC2`, 2.53%; with `O=C(CC1CC1)N1CCc2ncc(Cn3cncn3)n2CC1`, -71.6%. With `O=C(c1cccc(F)c1)N1CCC2(CC1)CN(c1ccccn1)CCO2` the figure was -74.1%; with `Fc1cnc(N2CCCC3(CCN(Cc4cccs4)C3)C2)nc1` (stereo not drawn), -71.1%. Take `O=C(CCC1CCCC1)N1CCCC(c2ncc3c(n2)CCNC3)C1` (stereo not drawn): the cytotoxicity at 10 µM is -23%. With `Cc1cnc(N2CCC3(CC2)CN(Cc2cccs2)CCO3)nc1` the figure was 16.2%; with `Fc1cnc(N2CCn3c(CN4CCCC4)nnc3C2)nc1`, -145%. As for `CC1N(c2cnn(C)c2)C(=O)COC12CCN(c1ncccn1)CC2` (stereo not drawn), the cytotoxicity at 10 µM worked out at 0.952%.

(Values after ChEMBL document CHEMBL4513216, “Probing the Open Global Health Chemical Diversity Library for Multistage-Active Starting Points for Next-Generation Antimalarials” (ACS Infect Dis, 2020).)
